The source made the active and inactive calls. The calls are words filed in the database; no cut-off is given here. Where a SMILES comes first, the peptide text is derived from it. [ ]: non-standard residue; d: D form. The star is where a group is joined. Benzoyl(4-tBu) = CC(C)(C)c1ccc(C(=O)*)cc1; Lys(Et2) = CCN(CC)CCCC[C@H](N)C(=O)O
Key:
[1] = target: T1, Chromobox protein homolog 7 (Homo sapiens, UniProt O95931); test: Binding affinity to recombinant human N-terminal GST-tagged CBX7 (1 to 62 residues) expressed in Escherichia coli […] by SPR analysis
T1 sequence (O95931 whole entry): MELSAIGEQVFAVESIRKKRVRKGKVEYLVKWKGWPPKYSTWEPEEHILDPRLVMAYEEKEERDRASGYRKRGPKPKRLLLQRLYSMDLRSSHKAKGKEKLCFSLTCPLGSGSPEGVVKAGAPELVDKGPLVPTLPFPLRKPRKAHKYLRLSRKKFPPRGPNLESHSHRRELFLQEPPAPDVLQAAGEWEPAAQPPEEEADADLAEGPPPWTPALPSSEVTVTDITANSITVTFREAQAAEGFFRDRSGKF
Procedure, shortened: (§1)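 Chromodomain expressed with N-terminal GST tag in E. coli BL21 (IPTG 0.2 mM at OD600 0.6–0.8, 28 C for 6 h), GSTrap purified, tag cleaved by PreScission protease, amine-coupled to CM5 chip at pH 4.0–4.5 (5000–10000 RU). […] Mean ± SD of at least two replicates, each in duplicate.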

HEK-293T = test: Cytotoxicity against human HEK293T cells assessed as reduction in cell viability incubated for 24 hrs by CCK8 assay
[2] = target: T2, Chromodomain Y-like protein (Homo sapiens) (UniProt Q9Y232); test: Inhibition of CDYL in human SH-SY5Y cells assessed as increase in MYT1 mRNA expression incubated for 24 hrs by RT-qPCR analysis; type: cell-based
T2 sequence (whole entry): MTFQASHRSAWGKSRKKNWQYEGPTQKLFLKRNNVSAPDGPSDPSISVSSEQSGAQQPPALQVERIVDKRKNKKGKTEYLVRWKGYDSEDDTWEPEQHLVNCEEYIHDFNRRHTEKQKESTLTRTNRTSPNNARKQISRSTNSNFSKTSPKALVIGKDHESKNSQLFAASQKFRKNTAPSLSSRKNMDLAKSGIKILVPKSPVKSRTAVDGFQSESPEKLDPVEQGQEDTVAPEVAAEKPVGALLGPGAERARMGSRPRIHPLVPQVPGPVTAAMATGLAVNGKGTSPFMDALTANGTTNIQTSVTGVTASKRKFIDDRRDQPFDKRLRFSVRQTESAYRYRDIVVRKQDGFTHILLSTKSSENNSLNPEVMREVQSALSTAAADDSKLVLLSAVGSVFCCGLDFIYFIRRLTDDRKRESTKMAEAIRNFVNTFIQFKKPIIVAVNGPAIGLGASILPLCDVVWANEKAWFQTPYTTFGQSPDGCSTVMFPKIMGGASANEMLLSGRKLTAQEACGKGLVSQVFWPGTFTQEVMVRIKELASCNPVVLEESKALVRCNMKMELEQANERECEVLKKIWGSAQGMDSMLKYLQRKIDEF
Procedure, shortened: (§2)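 SH-SY5Y or HEK-293T cells grown in DMEM with 10% FBS and treated with compound for 24 h. mRNA quantified by SYBR green RT-qPCR after DNase treatment, 2^-ΔΔCt method with GAPDH as reference, relative to DMSO. Mean ± S.E.M. of triplicate experiments, Student's t-test.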

SH-SY5Y = test: Cytotoxicity against human SH-SY5Y cells assessed as reduction in cell viability incubated for 24 hrs by CCK8 assay
[3] = target: T3, Chromodomain Y-like protein (Homo sapiens, UniProt Q9Y232); test: Binding affinity to recombinant human N-terminal GST-tagged CDYL (1 to 60 residues) expressed in Escherichia coli […] by SPR analysis
T3 sequence (Q9Y232 whole entry): T2 sequence (whole entry)
Procedure, shortened: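 GST-tagged chromodomain expressed in E. coli BL21 with 0.2 mM IPTG at 28 °C for 6 h. Purified on GSTrap, tag removed with PreScission protease. Amine-coupled to CM5 chip at pH 4.0–4.5 (5000–10000 RU). Compound run as a 1.5- or 2-fold series from 100 µM in PBSP with 5% DMSO, 25 °C, 30 µL/min, 60 s association and 60 s dissociation.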

[4] = target: T2, Chromodomain Y-like protein (Homo sapiens); test: Inhibition of CDYL in human HEK293T cells assessed as increase in VGF mRNA expression at 50 to 200 uM incubated for 24 hrs by RT-qPCR analysis; type: cell-based; procedure, shortened: as §2
[5] = target: T4, Testis-specific chromodomain protein Y 1 (Homo sapiens, UniProt Q9Y6F8); test: Binding affinity to recombinant human N-terminal GST-tagged CDY1 (1 to 65 residues) expressed in Escherichia coli […] by SPR analysis; procedure, shortened: as §1
T4 sequence (Q9Y6F8 whole entry): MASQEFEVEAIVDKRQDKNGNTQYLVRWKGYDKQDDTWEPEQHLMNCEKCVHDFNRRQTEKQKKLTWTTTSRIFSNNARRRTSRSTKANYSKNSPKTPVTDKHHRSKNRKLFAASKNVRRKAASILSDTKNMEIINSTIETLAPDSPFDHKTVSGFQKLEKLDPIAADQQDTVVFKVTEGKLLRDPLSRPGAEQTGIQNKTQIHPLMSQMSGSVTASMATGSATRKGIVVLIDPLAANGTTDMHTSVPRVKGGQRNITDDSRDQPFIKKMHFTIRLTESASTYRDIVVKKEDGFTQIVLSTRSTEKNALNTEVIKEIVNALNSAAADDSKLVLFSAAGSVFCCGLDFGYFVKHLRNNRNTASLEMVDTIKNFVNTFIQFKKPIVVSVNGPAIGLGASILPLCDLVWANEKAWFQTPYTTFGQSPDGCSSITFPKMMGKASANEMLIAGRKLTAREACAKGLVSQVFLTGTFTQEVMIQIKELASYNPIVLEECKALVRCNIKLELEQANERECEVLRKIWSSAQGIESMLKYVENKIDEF

[6] = target: T2, Chromodomain Y-like protein (Homo sapiens); test: Inhibition of CDYL in human SH-SY5Y cells assessed as increase in BDNF mRNA expression incubated for 24 hrs by RT-qPCR analysis; type: cell-based; procedure, shortened: as §2
[7] = target: T2, Chromodomain Y-like protein (Homo sapiens); test: Inhibition of CDYL in human HEK293T cells assessed as increase in BDNF mRNA expression at 50 to 200 uM incubated for 24 hrs by RT-qPCR analysis; type: cell-based; procedure, shortened: as §2
[8] = target: T2, Chromodomain Y-like protein (Homo sapiens); test: Inhibition of CDYL in human HEK293T cells assessed as increase in MYT1 mRNA expression at 50 to 200 uM incubated for 24 hrs by RT-qPCR analysis; type: cell-based; procedure, shortened: as §2
[9] = target: T2, Chromodomain Y-like protein (Homo sapiens); test: Inhibition of CDYL in human SH-SY5Y cells assessed as increase in VGF mRNA expression incubated for 24 hrs by RT-qPCR analysis; type: cell-based; procedure, shortened: as §2
[10] = target: T2, Chromodomain Y-like protein (Homo sapiens); test: Effect on CDYL-mediated MYT1 mRNA expression in human HEK293T cells up to 200 uM incubated for 24 hrs by RT-qPCR analysis; type: cell-based
[11] = target: T2, Chromodomain Y-like protein (Homo sapiens); test: Effect on CDYL-mediated MYT1 mRNA expression in human SH-SY5Y cells up to 200 uM incubated for 24 hrs by RT-qPCR analysis; type: cell-based
[12] = target: T2, Chromodomain Y-like protein (Homo sapiens); test: Inhibition of CDYL in human SH-SY5Y cells assessed as increase in MYT1 mRNA expression at 100 uM incubated for 24 hrs by RT-qPCR analysis; type: cell-based
Procedure, shortened: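 SH-SY5Y cells exposed to 100 µM compound for 24 h. MYT1 mRNA measured by RT-qPCR: DNase treatment, SYBR green, 2^-ΔΔCt with GAPDH as internal control. Mean ± S.E.M. of triplicate experiments.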

[13] = target: T2, Chromodomain Y-like protein (Homo sapiens); test: Inhibition of CDYL in human SH-SY5Y cells assessed as MYT1 mRNA expression at 50 to 200 uM incubated for 24 hrs by RT-qPCR analysis; type: cell-based; procedure, shortened: as §2
[14] = target: T2, Chromodomain Y-like protein (Homo sapiens); test: Inhibition of CDYL in human SH-SY5Y cells assessed as BDNF mRNA expression at 50 to 200 uM incubated for 24 hrs by RT-qPCR analysis; type: cell-based; procedure, shortened: as §2
[15] = target: T2, Chromodomain Y-like protein (Homo sapiens); test: Inhibition of CDYL in human SH-SY5Y cells assessed as VGF mRNA expression at 50 to 200 uM incubated for 24 hrs by RT-qPCR analysis; type: cell-based; procedure, shortened: as §2

Structure (SMILES)	Kd [1] [µM]	Activity [2]	Kd [3] [µM]	Activity [4]	Kd [5] [µM]	Activity [7]	Activity [8]	further results
COc1cccc(C(=O)CC2(O)C(=O)Nc3ccc(Cl)cc32)c1 (racemic)	84.4	Dose-dependent effect	4.9					IC50 (HEK-293T): 56.1 µM; IC50 (SH-SY5Y): 68.1 µM
O=C(Cn1c(=O)oc2ccccc21)c1ccc2ccccc2c1	14.2	Dose-dependent effect	2.6	Active	41.7	Active	Active	Activity [6]: Dose-dependent effect; Activity [9]: Dose-dependent effect
CCN(CC)CCCC[C@H](NC(=O)[C@H](CC(C)C)NC(=O)[C@H](C)NC(=O)[C@H](Cc1ccccc1)NC(=O)c1ccc(C(C)(C)C)cc1)C(=O)N[C@@H](CO)C(=O)OC ({Benzoyl(4-tBu)}-FAL[Lys(Et2)]S-OMe)			5.6					Activity [10]: inactive; Activity [11]: inactive
CCc1ccc(C(=O)CC2(O)C(=O)Nc3ccc(Cl)cc32)cc1 (centres undefined)	12.1		55.6		33.5			Activity [12]: Active
COc1ccc2oc(=O)n(CC(=O)N3CCC(N4CCCC4)CC3)c2c1	8.2		12.5	inactive		inactive	inactive	Activity [13]: inactive; Activity [14]: inactive; Activity [15]: inactive
